For data set [1], the system named is A549. In words: Cytotoxicity against human A549 cells expressing NQO1 after 2 hrs by MTT assay. It is filed as functional, cell-based. The note with it: A549, 2 h. Put shortly: (§1)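 MTT assay: cells in RPMI 1640 + 10% FBS seeded at 10,000 cells/mL, attached 16 h, exposed to compound in triplicate for 2 h, washed out, then grown 72 h at 37 °C, 5% CO2; MTT 4 h, formazan in DMSO, A560. Dicoumarol cotreatment 25 µmol·L-1 for 2 h. IC50 from semilog plots of percent control.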
For orientation: Formazan colour is commonly taken as a measure of viable cells.

Data set [2] has as its target T1, NAD(P)H dehydrogenase [quinone] 1 (Homo sapiens, UniProt P15559). The experiment in a line: Drug metabolism assessed as recombinant human NQO1-mediated NADPH oxidation to NADP+ per micromol of protein preincubated for 3 mins followed by NADPH addition measured at 2 s intervals for 5 mins by enzyme labelling instrument-based assay. It is filed as ADME. Put shortly:
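NADPH recycling assay: quinones 0.1–50 µmol·L-1 with recombinant human NQO1 1.4 µg/mL in 50 mmol·L-1 potassium phosphate pH 7.4, 3 min preincubation, reaction started with NADPH 400 µmol·L-1; A340 every 2 s for 5 min at 22–25 °C. Slopes from linear 20 s–1 min, compared with no-compound reactions; at least triplicate.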

Data set [3] can be described thus: Intrinsic aqueous solubility of compound by Avdeef-Bucher potentiometric titration assay. The class given is physicochemical. As to conditions: aqueous solution; read-out: Intrinsic_solubility. In a few lines: (§2)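 Neutral aqueous solubility and log D at pH 7.4 by Avdeef–Bucher potentiometric titration on a Gemini Profiler.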
Data set [4] in a line: Solubility of compound in diluted hydrochloric acid buffer solution at pH 3 at 25 deg C for 8 hrs. The class given is physicochemical. Put shortly:
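Compounds shaken in diluted hydrochloric acid buffer at pH 3, 25 °C for 8 h.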

Data set [5] is described as follows: Lipophilicity, log D of compound at pH 7.4. The class given is physicochemical. The note with it: buffer. In a few lines: as §2
In data set [6] the test system is A549. The experiment in a line: Antitumor activity against human A549 cells xenografted in athymic nude mouse assessed as tumor proliferation rate at 30 mg/kg, iv administered every other day over 21 days relative to vehicle-treated control. It is filed as functional. Put shortly:
(§3)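 Athymic nude mice (7–8 weeks) given 5 × 10^6 log-phase A549 cells in the flank; randomized at mean tumor ~100 mm3 (5 mice/group) to vehicle, 15 or 30 mg/kg test agent in dilute HCl buffer pH 3, or positive control in saline; tail-vein injection every other day for three weeks. Caliper volume = a × b²/2, measured daily; wet tumor weight after euthanasia. TGI from weight; T/C = RTV(treated)/RTV(control) × 100, RTV = VT/V0.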
(In xenograft studies the graft and the host belong to different species.)

In data set [7] the target is T1, NAD(P)H dehydrogenase [quinone] 1. In words: Binding affinity to recombinant human NQO1 assessed as induction of ROS generation by measuring reduction of cytochrome C per min per mg of NQO1 by spectrophotometric analysis. In a few lines:
(§4)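 Superoxide via cytochrome c reduction at 550 nm: 30 µmol·L-1 cytochrome c, 0.2 mmol·L-1 NADPH, recombinant human NQO1 0.1–3.0 µg/mL, quinone 25 µmol·L-1 in 25 mmol·L-1 Tris-HCl pH 7.4 with 0.7 mg/mL BSA and 0.1% Tween-20; dicoumarol 25 µmol·L-1 where stated. Initial rates from linear 0–30 s; at least triplicate.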

In data set [8] the test system is A549. In words: Antitumor activity against human A549 cells xenografted in athymic nude mouse assessed as tumor growth inhibition at 30 mg/kg, iv administered every other day over 21 days relative to vehicle control. It is filed as functional. As to conditions: 504 h, read-out: TGI. Put shortly:
as §3

Data set [9] has as its system Mus musculus. In words: Toxicity in athymic nude mouse assessed as body weight loss at 15 to 30 mg/kg, iv administered every other day over 21 days relative to vehicle control. It is filed as organism-based. The note with it: in vivo, 504 h. In a few lines:
(§5)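 A549 xenograft nude mice, 5/group, dosed 15 or 30 mg/kg by tail vein every other day for three weeks in dilute HCl buffer pH 3; vehicle group as reference. Body weight tracked over treatment; liver examined for toxic signs.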

Data set [10] deals with T1, NAD(P)H dehydrogenase [quinone] 1. The experiment in a line: Binding affinity to recombinant human NQO1 assessed as induction of ROS generation by measuring reduction of cytochrome C per min per mg of NQO1 by spectrophotometric analysis in presence of NQO1 inhibitor dicoumarol. In a few lines: as §4
Data set [11] concerns Mus musculus. In words: Hepatotoxicity in athymic nude mouse at 15 to 30 mg/kg, iv administered every other day over 21 days relative to vehicle control. It is filed as toxicity, organism-based. The note with it: in vivo, 504 h. Put shortly: as §5
The nature of data set [12]: Selectivity ratio of IC50 for NQO1-deficient human NCI-H596 cells to IC50 for human A549 cells expressing NQO1. The class given is cell-based. Put shortly:
(§6)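 IC50 ratios from the 2 h-exposure/72 h MTT assay: A549 IC50 with 25 µmol·L-1 dicoumarol cotreatment divided by IC50 without; or H596 IC50 divided by A549 IC50.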

Data set [13] can be described thus: Cytotoxicity against human L02 cells after 2 hrs by MTT assay. The class given is cell-based. The note with it: L02, 2 h. Put shortly:
as §1

In data set [14] the test system is NCI-H596. The experiment in a line: Cytotoxicity against NQO1-deficient human NCI-H596 cells after 2 hrs by MTT assay. It is filed as cell-based. As to conditions: NCI-H596, 2 h. In a few lines:
as §1

For data set [15], the system named is A549. In words: Antitumor activity against human A549 cells xenografted in athymic nude mouse assessed as tumor growth inhibition at 15 mg/kg, iv administered every other day over 21 days relative to vehicle control. It is filed as functional, organism-based. In a few lines:
as §3

Data set [16] concerns A549. In words: Antitumor activity against human A549 cells xenografted in athymic nude mouse assessed as tumor volume at 30 mg/kg, iv administered every other day over 21 days (reference value: 1085.8 +/- 298.3 mm'3). The class given is functional. In a few lines: as §3
Data set [17] concerns A549. In words: Cytotoxicity against human A549 cells expressing NQO1 after 2 hrs in presence of dicoumarol by MTT assay. The class given is functional, cell-based. The note with it: A549, 2 h. Put shortly: as §1
Data set [18] relates to A549. The experiment in a line: Ratio of IC50 for human A549 cells expressing NQO1 in presence of NQO1 inhibitor dicoumarol to IC50 for human A549 cells expressing NQO1 in absence of NQO1 inhibitor dicoumarol. It is filed as functional. Put shortly: as §6

SMILES strings stand for the structures. In brackets after ≈: the same amount, converted by molar mass. Activity calls are given as the source filed them. The calls are words filed in the database; no cut-off is given here.

T1 sequence (P15559 whole entry): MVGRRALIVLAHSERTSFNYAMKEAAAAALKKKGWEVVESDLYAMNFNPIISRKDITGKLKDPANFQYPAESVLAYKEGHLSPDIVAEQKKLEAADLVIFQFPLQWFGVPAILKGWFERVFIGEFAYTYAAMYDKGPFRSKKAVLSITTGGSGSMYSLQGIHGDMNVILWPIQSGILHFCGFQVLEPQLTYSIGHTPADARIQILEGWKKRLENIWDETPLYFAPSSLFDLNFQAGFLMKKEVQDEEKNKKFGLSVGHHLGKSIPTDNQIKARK

The IC50 is the midpoint of a concentration-inhibition curve. `CCc1nc2c(o1)-c1ccccc1C(=O)C2=O` registered an IC50 in data set [1] of 7.6 µM. Further, in data set [2], the Drug metabolism was determined as 955 µmol/min.

As usually defined, the logD is the decadic logarithm of the distribution of all forms, ionised or not, between an organic phase and buffer at a given pH. Higher therefore signals a more lipophilic compound. In turn, `O=C1C(=O)c2nc(CNc3ccc(Cl)cc3)oc2-c2ccccc21` yielded an IC50 in data set [1] of 19 µM. Further, the solubility in [3] is 38 µg/mL (≈ 112 µM). Besides, the Drug metabolism in [2] was determined as 1522 µmol/min. In addition, the solubility at 8 h in data set [4] is less than 100 µg/mL. This compound showed a logD in data set [5] of 2.65.

For `COc1ccccc1NCc1nc2c(o1)-c1ccccc1C(=O)C2=O`, in [1], the midpoint of inhibition, the IC50, lay at 11 µM. The Drug metabolism in data set [2] was determined as 990 µmol/min. In addition, the solubility at 8 h in [4] was greater than 100 µg/mL.

The compound `O=C1C(=O)c2nc(CN3CCOCC3)oc2-c2ccccc21` displayed an IC50 in [1] of 6.9 µM. For the same compound, in data set [2], the Drug metabolism was found to be 686 µmol/min. This compound gave a solubility at 8 h in data set [4] greater than 100 µg/mL.

As to `O=C1C(=O)c2nc(CN3CCN(c4ccccc4)CC3)oc2-c2ccccc21`, the half-maximal inhibitory concentration (IC50) in data set [1] came to 7.6 µM. In addition, the Drug metabolism in data set [2] came out at 1139 µmol/min. Moreover, the solubility at 8 h in data set [4] was greater than 100 µg/mL.

The compound `Cc1nc2c(o1)-c1ccccc1C(=O)C2=O` displayed an IC50 in data set [1] of 20 µM. The Drug metabolism in [2] amounted to 1202 µmol/min.

For orientation: T/C means the ratio of treated to control. For the compound `CC1(C)CCC2=C(O1)c1ccccc1C(=O)C2=O` [LAPACHONE], in data set [1], the IC50 is 3.7 µM. The Drug metabolism in data set [2] turned out to be 1210 µmol/min. In addition, in data set [4], the solubility at 8 h was less than 100 µg/mL. Besides, the T/C in data set [6] is on record as 29.5%. In data set [7], the result was Active. Moreover, the inhibition in vivo at 30 mg/kg in data set [8] is 70.1%. The logD in data set [5] was found to be 2.85.

As for `COc1cccc(NCc2nc3c(o2)-c2ccccc2C(=O)C3=O)c1`, in [1], the IC50 came out at 15 µM. In addition, the Drug metabolism in data set [2] came out at 955 µmol/min. Further, the solubility at 8 h in data set [4] was greater than 100 µg/mL.

`CN(C)Cc1nc2c(o1)-c1ccccc1C(=O)C2=O` showed an IC50 in data set [1] of 8.7 µM. Further, in [2], the Drug metabolism is 939 µmol/min. For the same compound, in [4], the solubility at 8 h is greater than 100 µg/mL.

In data set [1], `COc1ccc(NCc2nc3c(o2)-c2ccccc2C(=O)C3=O)cc1` came in with an IC50 of 13 µM. Moreover, the Drug metabolism in data set [2] is 1063 µmol/min. This compound came in with a solubility at 8 h in data set [4] greater than 100 µg/mL.

In [1], `O=C1C(=O)c2nc(CNc3cccc(F)c3)oc2-c2ccccc21` returned an IC50 of 5.2 µM. In data set [3], the solubility came out at 44 µg/mL (≈ 137 µM). In addition, the Drug metabolism in data set [2] was determined as 1391 µmol/min. The solubility at 8 h in data set [4] is less than 100 µg/mL. Besides, the logD in data set [5] came to 3.18.

Take `Cc1ccc(NCc2nc3c(o2)-c2ccccc2C(=O)C3=O)cc1`: 12 µM corresponded to half-maximal inhibition in [1] (IC50). Besides, in data set [2], the Drug metabolism was determined as 968 µmol/min. Besides, in data set [4], the solubility at 8 h is greater than 100 µg/mL.

Take `O=C1C(=O)c2nc(CN3CCN(Cc4ccccc4)CC3)oc2-c2ccccc21`: the Activity entry is given as “Non-toxic” in [9]; “Not Active” in data set [10]; “Non-toxic” in [11]; “Active” in data set [7]; 440.8 mm3 in data set [16]. In addition, the IC50 stood at 4.6 µM in [1], 70 µM in data set [13], 57 µM in data set [14] and 64 µM in data set [17]. In addition, the solubility in [3] is 125 µg/mL (≈ 323 µM). Besides, the entries for the “Ratio IC50” value in data set [12] and in [18] were greater than 12 and greater than 7, respectively. Further, in [2], the Drug metabolism was 1360 µmol/min. Moreover, in data set [4], the solubility at 8 h is greater than 500 µg/mL. Also, in data set [6], the T/C was determined as 41.4%. For the same compound, in data set [15], the TGI entry is “Active”. Also, in data set [8], the inhibition in vivo at 30 mg/kg worked out at 55.6%. In [5], this compound showed a logD of 1.88.

(Values after ChEMBL document CHEMBL3751847, “Novel naphtho[2,1-d]oxazole-4,5-diones as NQO1 substrates with improved aqueous solubility: Design, synthesis, and in vivo antitumor evaluation” (Bioorg Med Chem, 2016).)
